Experimental data from the EternaBench riboswitch data.

Test system: MS2 coat protein
Test: apparent Kd, MS2 coat protein; higher = weaker binding; RNA-MaP array; FMN 200 µM where present
How it was run: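 Designs were transcribed by stalled E. coli RNA polymerase on Illumina sequencing-chip clusters. They were titrated with SNAP-549-labelled MS2 coat protein from 0.7 or 1.5 nM, doubling to 3 µM, in 100 mM Tris-HCl pH 7.5, 80 mM KCl, 4 mM MgCl2, BSA, DTT, yeast tRNA and Tween-20, without and then with constant ligand. The apparent Kd is the median of filtered per-cluster fits after normalisation of green signal to red-channel RNA signal and control-cluster median Fmax.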

[1] = designed as: OFF switch for flavin mononucleotide, no ligand
[2] = ligand present: flavin mononucleotide, designed as: OFF switch for flavin mononucleotide
[3] = designed as: ON switch for flavin mononucleotide, no ligand
[4] = ligand present: flavin mononucleotide, designed as: ON switch for flavin mononucleotide

| Sequence | apparent Kd [1] | apparent Kd [2] | apparent Kd [3] | apparent Kd [4] |
| --- | --- | --- | --- | --- |
| CGGCGGAAAGGAUAUGCAUUAAUAUCAAAAUGUGGGCCACGACAUGAGGAUCACCCAUGUAGAAGGUUCAGCCA | 16.4 nM | 13.3 nM | – | – |
| CGGUAAACCACAGGAUAUGGCUAGCAUAGCUAGCCAGAAGGGUGGUCGAAACCAUGUAAAUACAUGAGGAUCACCCAUGUAUCC | – | – | 501 nM | 52.6 nM |
| CGGUCACAUGAGGAUCACCCAUGUACCUACCCGAUGAAGUCGCAGGAUAUCCAUUACUUUACGUAGGAGAAGGGUGACGCUCGC | – | – | 49.7 nM | 79.3 nM |
| CGGUCGAUGUAAGGAUAUCGACUGGAAUACAGUCGAGAAGGUACAUGAGGAUCACCCAUGUAAUCCAAUAAUAAAUAACGACCG | 12.6 nM | 22.5 nM | – | – |
| CGUAACUGCAUAGGAUAUUGAUACAUGAGGAUCACCCAUGUUUUUGGGAUUAGUAAUAUAUUAAGCAAGAAGGAUGGAGUUACG | – | – | 74.2 nM | 39.9 nM |
| CGUAUGUCAGGAUAUGCGUAUGCCGCCCAGGACAGGCGGCAGCAGAAGGGACAUGAGGAUCACCCAUGUUCGGG | 68.3 nM | 59.5 nM | – | – |
| CGUCAUUACUCAGGAUAUGCAUCAUACUUGAGGGCAGAAGGGAGUACAUGAGGAUCACCCAUGUACUAUGGGUGCCUAAGAGGU | 18.7 nM | 101 nM | – | – |
| CGUCCGUGGGUAGUGAUCGUACAUGAGGAUCACCCAUGUGAGAAGGAUAUGCAUGCACGCGGACAGCAGAAGGUCUCACAACAA | 133 nM | 429 nM | – | – |
| CGUCUAUGCCAGAAGGCAUGAAACAUGAGGAUCACCCAUGUCAAAGACAUGAGGAUAUGGCAUAGACGAAAAGUGCGAAAGCAC | – | – | 4.32 nM | 3.27 nM |
| CGUGCACAUGAGGAUCACCCAUGUCGUCGCGAUCAAGGAUAUGAAAGCAGCGUUAUGUUAUCAGAAGGUGAACCUC | – | – | 28.1 nM | 21.9 nM |
| CGUGCGUAUGUGAGGAUAUGCUGGUCCUUGGAUCGGCAGAAGGCACAUGAGGAUCACCCAUGUGGUGUCGUUCU | 172 nM | 23.1 nM | – | – |
| CGUGUGUGAACAGGAUAUUGGAACGUACCUCGCCACAUGAGGAUCACCCAUGUCGUUGCUCACGCCAAGAAGGGUUUACGCCUA | – | – | 248 nM | 226 nM |
| CGUUCAGAGAACGAUACGAAUGGACAUGAGGAUCACCCAUGUAGAAGGACAGGAGAAUAACGACUGUAGGAUAUACAUUUAGUG | 41.3 nM | 76 nM | – | – |
| CUAAAUCAUGUAGGAUAUGCAUGGCGAAGCUACGCAGAAGGACAUGAGGAUCACCCAUGUCUGUCCGUCUGCGUACAGACGGAC | 20.4 nM | 115 nM | – | – |
| CUAACACAUGAGGAUCACCCAUGUUAGGAUAUUAGUACUAUUUACCACAUAAUGGCACUGAGAAGGAGCGGGUA | 29.3 nM | 31.3 nM | – | – |
| CUAGUAUAUCAGGAUAUGAUAAUGUGUAGUAUAUCAGAAGGGAUGACAUGAGGAUCACCCAUGUUAAGGGAUGA | 58.1 nM | 118 nM | – | – |
| CUAUACAUAUCAGGAUAUCAUCGCGUGGAUUAACCCUGUGAUUACAUGAGGAUCACCCAUGUGCUUGAGAAGGGAUUACUAUUU | 33.7 nM | 152 nM | – | – |
| CUAUCUUGCAAGGAUAUGCAAUUUAUUAUUUAUGCAGAAGGUGCUACAUGAGGAUCACCCAUGUUUCUGGGUUU | 134 nM | 257 nM | – | – |
| CUAUGAGCGAUAGGAUAUACUGAGAUUGAGUGGGUAGAAGGAUCGAUAGUGUAGAAGACAUGAGGAUCACCCAUGUUACGGGCC | – | – | 188 nM | 186 nM |
| CUAUGCGGAAUAGGAUAUUCGCUCAUGAGGAUAGAAGAAGGGUUACAUGAGGAUCACCCAUGUAUGCACAUGAGGAUCCCUUAG | 134 nM | 150 nM | – | – |
| CUAUUUAGUGCCUCAUGUACAUGAGGAUCACCCAUGUUAACUUAGGAUAUAUUUAUAUUGAUAGAGUAGAAGGAAGUACUAUUG | 70.2 nM | 61 nM | – | – |

| Sequence | apparent Kd [1] | apparent Kd [2] | apparent Kd [3] | apparent Kd [4] |
| --- | --- | --- | --- | --- |
| CUCACGUUAGUAGGAUAUCCGACAUGAGGAUCACCCAUGUCACUACGCCUCAAGGGAAGGUGUAAGGAGAAGGGCUGAUAAAUA | – | – | 178 nM | 88.3 nM |
| CUCAGACAUGAGGAUCACCCAUGUGAGGAUAUGAUGCAGCAGUGGUCUACGCUGUGCAUCAGAAGGCACAUGUG | 36.5 nM | 12.5 nM | – | – |
| CUCAUGUCAGGAUAUCGUGCAGCUACCGAAAGGUAGCUGCACGAGAAGGGACAUGAGGAUCACCCAUGUAUGAA | 22.2 nM | 18.4 nM | – | – |
| CUCAUGUGAGGAUAUCAGUAGUAAAAAAAUAAAAUUACUACUGAGAAGGCACAUGAGGAUCACCCAUGUACCUU | 70.7 nM | 72 nM | – | – |
| CUCCGGCGUGUAGGAUAUGGAUCCGAUUAGGAUCCAGAAGGACAUGAGGAUCACCCAUGUACAUGUAAACAGUCAUCACCGGAA | 7.61 nM | 18.8 nM | – | – |
| CUCCGGCGUGUAGGAUAUGGAUCCGAUUAGGAUCCAGAAGGACAUGAGGAUCACCCAUGUACAUGUAAACAGUCAUCACCGGAG | 6.24 nM | 6.99 nM | – | – |
| CUCGAGUGAGGAUAUUGAAUCGGCGGCUGACCGCACGAGCUCGAGAAGGCACAUGAGGAUCACCCAUGUGGGUC | 15.2 nM | 27.3 nM | – | – |
| CUCUUGUAAGGAUAUGACUACAUAAAAAAAAAAAAAUGUAGUCAGAAGGUACAUGAGGAUCACCCAUGUACAAA | 22.7 nM | 25.6 nM | – | – |
| CUGAGCAAUGUAGGAUAUCGACUGGAUAACAGUCGAGAAGGACAUGAGGAUCACCCAUGUCAAUGAGUGAAUAAUAAAGCUCAG | 20.4 nM | 118 nM | – | – |
| CUGAUGUUAGGAUAUCAGGCUGCGCGCGAAGGCGGACGGCAUGAGAAGGAACAUGAGGAUCACCCAUGUGACGA | 32.6 nM | 103 nM | – | – |
| CUGAUGUUAGGAUAUCAGGCUGUGCACGAAGACGGGCGGCAUGAGAAGGAACAUGAGGAUCACCCAUGUGACGG | 36.3 nM | 77.6 nM | – | – |
| CUGAUGUUAGGAUAUCAGGUCGCGCGCGAAGGCGCGCAGCAUGAGAAGGAACAUGAGGAUCACCCAUGUGACGA | 22.4 nM | 60.5 nM | – | – |
| CUGCCCAGUGUGAGGAUAUACAAAGGAAUUCCUUGGUAGAAGGCACAUGAGGAUCACCCAUGUGACUCGCGGUA | 20.6 nM | 52.7 nM | – | – |
| CUGGUGUGAGGAUAUCAAAGACCUCGGGAUAGUACCGAGGAUGAGAAGGCACAUGAGGAUCACCCAUGUAACAA | 21.2 nM | 35.4 nM | – | – |
| CUGGUGUGAGGAUAUCAAAGACCUCGGUAAAGAACCGAGGAUGAGAAGGCACAUGAGGAUCACCCAUGUAACAA | 23.3 nM | 32.9 nM | – | – |
| CUGUAACAUGAGGAUCACCCAUGUCAGGAUAUCUAUCAUAGCAUCGAAAGAUGCGGGUAGAGAAGGGACUAUCC | 17 nM | 18.2 nM | – | – |
| CUGUAAGAUGUAGGAUAUACAAUAAUAUUGUUAGUAGAAGGACAUGAGGAUCACCCAUGUAUAUAAAUUUUAAAUACUUUUGUG | 40.8 nM | 31.5 nM | – | – |
| CUGUGUCCGCAGGAUAUGUUAUCCUGAAGGAUCACAGAAGGGCGGACAUGAGGAUCACCCAUGUGAGCCAAAGA | 16.2 nM | 17.3 nM | – | – |
| CUUAGACAUGAGGAUCACCCAUGUGAGGAUAUGAUGCGAUCGUCGAAAGACGAUAGCAUCAGAAGGUACAAAUG | 86 nM | 67 nM | – | – |
| CUUCUGUAAGGAUAUGUAAAUUGCUGGCCACACCAGCACCGGCAGAAGGUACAUGAGGAUCACCCAUGUGGGUU | 219 nM | 137 nM | – | – |
| CUUGAUCUUGUCAGGAUAUACCUGCCUAGUUGGAGGUAGAAGGGACAUGAGGAUCACCCAUGUAGCCAACCGAC | 16.9 nM | 19.2 nM | – | – |
